{
  "source": "ChEMBL document CHEMBL1157725",
  "about": "(Bioorg Med Chem, 2010)",
  "key": {"MCF7": {"test_system": "MCF7", "experiment": "Antiproliferative activity against human MCF7 cells after 24 hrs by SRB assay", "type": "functional, cell-based", "conditions": "MCF7, 24 h", "in_short": "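MCF-7 cells are grown for 24 h with or without drug, then for a further 48 h. Total cell protein is measured by sulforhodamine B staining, and the IC₅₀ is derived from it.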"}, "[1]": {"experiment": "Inhibition of tubulin polymerization by turbidimetry", "in_short": "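Tubulin at 10 µM (1.0 mg/mL). Polymerization followed turbidimetrically at 350 nm in temperature-controlled spectrophotometers.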"}, "[2]": {"experiment": "Inhibition of tubulin in rat A10 cells assessed as induction of cellular microtubule disassembly after 18 hrs by indirect immunofluorescence technique", "type": "cell-based", "conditions": "A10, 18 h", "in_short": "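A-10 cells plated on glass coverslips and treated with compound at varying concentrations for 18 h. After fixation, microtubules immunostained with a β-tubulin antibody (indirect immunofluorescence) and nuclei stained with DAPI. Read by fluorescence microscopy. Percentage of cellular microtubule loss estimated visually across the concentration range.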"}},
  "data": [
    {"smiles": "COc1ccc(C(=O)/C=C/c2cc(OC)c(OC)c(OC)c2)cc1O", "values": [
      {"measurement": "IC50", "setting": "MCF7", "value": "> 2.5", "unit": "µM"},
      {"measurement": "IC50", "setting": "[1]", "value": "> 40", "unit": "µM"},
      {"measurement": "EC50", "setting": "[2]", "value": 18, "unit": "µM"}
    ]}
  ]
}
